# Assay results as given in ChEMBL document CHEMBL1122890, “Resolved monophenolic 2-aminotetralins and 1,2,3,4,4a,5,6,10b-octahydrobenzo[f]quinolines: structural and stereochemical considerations for centrally acting pre- and postsynaptic dopamine-receptor agonists” (1985).
# The source made the active and inactive calls. No cut-off for these calls is given here.
# Tests used:
# [1] = organism: Rattus norvegicus; assay: Evaluated for dopa accumulation (biochemical activity) in rat limbic system; assay type: functional
# Method in brief: (§1)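 Male Sprague-Dawley rats, 200-300 g. Compound dissolved in saline (sometimes with a little glacial acetic acid or warming), neutral pH, given sc at 50 μmol/kg. Dopa in limbic forebrain and striatum was measured by HPLC with electrochemical detection and expressed as percent of controls.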
# [2] = tested on: Rattus norvegicus; assay: Evaluated for the dose giving a half-maximal decrease of dopa formation in the rat brain, at a dose of 13000 (nmol/kg); assay type: functional
# Method in brief: (§2)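 Male Sprague-Dawley rats (200-300 g) received sc doses in saline, neutral pH. Dopa was measured in each brain area by HPLC with electrochemical detection. A separate dose-response curve was built per substance and brain area from four to six dose levels (n = 3-5). The dose giving half-maximal decrease of Dopa formation was estimated from that curve. Student's t-test was used, p ≤ 0.05.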
# [3] = organism: Rattus norvegicus; assay: Evaluated for dopa accumulation (biochemical activity) in rat striatum; assay type: functional; method in brief: as §1
# [4] = tested on: Rattus norvegicus; assay: Evaluated for the dose giving a half-maximal decrease of dopa formation in the rat brain, at a dose of 39000 (nmol/kg); assay type: functional; method in brief: as §2
# [5] = tested on: Rattus norvegicus; assay: Evaluated for the dose giving a half-maximal decrease of dopa formation in the rat brain, at a dose of 310 (nmol/kg); assay type: functional; method in brief: as §2
# [6] = tested on: Rattus norvegicus; assay: Evaluated for the dose giving a half-maximal decrease of dopa formation in the rat brain, at a dose of 213000 (nmol/kg); assay type: functional; method in brief: as §2
# [7] = tested on: Rattus norvegicus; assay: Evaluated for the dose giving a half-maximal decrease of dopa formation in the rat brain, at a dose of 1300 (nmol/kg); assay type: functional; method in brief: as §2
# [8] = tested on: Rattus norvegicus; assay: Evaluated for the dose giving a half-maximal decrease of dopa formation in the rat brain, at a dose of 3100 (nmol/kg); assay type: functional; method in brief: as §2
# [9] = tested on: Rattus norvegicus; assay: Evaluated for the dose giving a half-maximal decrease of dopa formation in the rat brain, at a dose of 50000 (nmol/kg); assay type: functional; method in brief: as §2
# [10] = tested on: Rattus norvegicus; assay: Evaluated for dopa accumulation (biochemical activity) in rat limbic system; Inactive at 50 umol/kg; assay type: functional, organism-based; method in brief: as §1
# [11] = tested on: Rattus norvegicus; assay: Evaluated for dopa accumulation (biochemical activity) in rat striatum; Inactive at 50 umol/kg; assay type: functional, organism-based; method in brief: as §1
# [12] = tested on: Rattus norvegicus; assay: Evaluated for the dose giving a half-maximal decrease of dopa formation in the rat brain, at a dose of 31000 (nmol/kg); assay type: functional; method in brief: as §2
Compound,ED50 [1],ED50 [3],further results
CCCN1CCC[C@H](c2cccc(O)c2)C1.Cl,1 µmol/kg,1.3 µmol/kg,Accumulation counts [2]: 78
CCCN(CCC)[C@@H]1CCc2c(O)cccc2C1.Cl,0.41 µmol/kg,0.65 µmol/kg,Accumulation counts [4]: <43
CCCN(CCC)[C@H]1CCc2c(O)cccc2C1.Cl,0.0037 µmol/kg,0.0037 µmol/kg,Accumulation counts [5]: <155 Counts
CCCN(CCC)[C@H]1CCc2ccc(O)cc2C1,1.9 µmol/kg,2.4 µmol/kg,
CN1CCc2cccc3c2[C@H]1Cc1ccc(O)c(O)c1-3 [APOMORPHINE],0.19 µmol/kg,0.22 µmol/kg,
CCCN1CCC[C@@H](c2cccc(O)c2)C1.Cl [PRECLAMOL HYDROCHLORIDE],0.8 µmol/kg,1.7 µmol/kg,Accumulation counts [6]: 12
CCCN1CCC[C@H]2c3cccc(O)c3CC[C@@H]21,0.014 µmol/kg,0.014 µmol/kg,Accumulation counts [7]: <62 Counts; Accumulation counts [8]: <78 Counts
CCCN(CCC)[C@@H]1CCc2ccc(O)cc2C1,0.0095 µmol/kg,0.011 µmol/kg,
Br.CCCCN1CCCC2c3cc(O)ccc3CC[C@H]21 (some centres undefined),,,Accumulation counts [9]: <75; ED50 [10]: inactive; ED50 [11]: inactive
CCCN1CCC[C@H]2c3cccc(O)c3CC[C@H]21,,,ED50 [10]: inactive; ED50 [11]: inactive
CCCN1CCC[C@@H]2c3cccc(O)c3CC[C@H]21,0.32 µmol/kg,0.41 µmol/kg,Accumulation counts [9]: 31; ED50 [10]: inactive; ED50 [11]: inactive; Accumulation counts [12]: <138 Counts; Accumulation counts [8]: <59 Counts
